Results from different studies.
Protocols differ between the studies behind these lines.
Organism: Staphylococcus aureus

`CN[C@H](CC(C)C)C(=O)N[C@H]1C(=O)N[C@@H](CC(N)=O)C(=O)N[C@H]2C(=O)N[C@H]3C(=O)N[C@H](C(=O)N[C@H](C(=O)O)c4cc(O)cc(O)c4-c4cc3ccc4O)[C@H](O)c3ccc(c(Cl)c3)Oc3cc2cc(c3O[C@@H]2O[C@H](CO)[C@@H](O)[C@H](O)[C@H]2O[C@H]2C[C@](C)(N)[C@H](O)[C@H](C)O2)Oc2ccc(cc2Cl)[C@H]1O` gave an MIC90 of 1 µg/mL (microbial growth; MSSA; clinical isolate).
`[H]/N=C(/N)N[C@H]1[C@H](O)[C@@H](O)[C@H](O[C@@H]2O[C@@H](C)[C@](O)(C=O)[C@H]2O[C@@H]2O[C@@H](CO)[C@H](O)[C@@H](O)[C@@H]2NC)[C@@H](N/C(N)=N\[H])[C@@H]1O` has an inhibition zone of 24 mm (microbial growth, well diffusion; MTCC96; 1000 µg/mL, 18 h).
For `CC(=O)NC[C@H]1CN(c2ccc(N3CCOCC3)c(F)c2)C(=O)O1`, the MIC90 was 2 µg/mL (microbial growth; MRSA; clinical isolate).
For `CCCS(=O)(=O)Oc1ccc(C=NNC(=O)CSc2nc3c(C)cccc3c(=O)n2-c2ccccc2)cc1OC`, the inhibition zone was 4 mm (microbial growth, well diffusion; MRSA; 20 µg/mL).
With `COc1cc2c(cc1OC)-c1cc3ccc(OC)c(OC)c3c[n+]1CC2` the MIC50 was 205 µM (microbial growth; 24 h).
With `O=C(O)c1cn(C2CC2)c2cc(N3CCNCC3)c(F)cc2c1=O` the MIC90 was 3.13 µM (microbial growth, broth dilution).
`O=C(/C=C/C=C/c1ccccc1)c1ccccc1OCc1ccccc1Cl` gave an inhibition zone of 7 mm (microbial growth, well diffusion; MTCC96; 1000 µg/mL, 18 h).
`C=C[C@]1(C)C[C@@H](OC(=O)CS[C@@H]2C[C@H]3CC[C@@H](C2)N3C)[C@]2(C)[C@H](C)CC[C@]3(CCC(=O)[C@H]32)[C@@H](C)[C@@H]1O` has an MIC90 of 0.125 µg/mL (microbial growth; MRSA; clinical isolate).
With `CCCS(=O)(=O)Oc1cc(C=NNC(=O)CSc2nc3ccc(Cl)cc3c(=O)n2-c2ccccc2)ccc1OC` the inhibition zone was 2 mm (microbial growth, well diffusion; MRSA; 20 µg/mL).
`CN(C)CCCN1c2ccccc2Sc2ccc(C(F)(F)F)cc21` has an MBC of 64 µg/mL (microbial killing, broth dilution; ATCC43300; 18 h).
For `O=C(O)c1cn(C2CC2)c2cc(N3CCNCC3)c(F)cc2c1=O`, the inhibition zone was 3 mm (microbial growth, well diffusion; MRSA; 20 µg/mL).
For `CC[C@H]1OC(=O)[C@H](C)[C@@H](O[C@H]2C[C@@](C)(OC)[C@@H](O)[C@H](C)O2)[C@H](C)[C@@H](O[C@@H]2O[C@H](C)C[C@H](N(C)C)[C@H]2O)[C@](C)(O)C[C@@H](C)/C(=N\OCOCCOC)[C@H](C)[C@@H](O)[C@]1(C)O`, the MIC90 was 64 µg/mL (microbial growth; MRSA; clinical isolate).
For `O=C(/C=C/C=C/c1ccccc1)c1ccccc1OCc1cccc(Cl)c1`, the inhibition zone was 7 mm (microbial growth, well diffusion; MTCC96; 1000 µg/mL, 18 h).
With `CCS(=O)(=O)Oc1ccc(C=NNC(=O)CSc2nc3c(C)cccc3c(=O)n2-c2ccccc2)cc1` the inhibition zone was 3 mm (microbial growth, well diffusion; MRSA; 20 µg/mL).
The MBC of `CNC(C)C1CCC(N)C(OC2C(N)CC(N)C(OC3OCC(C)(O)C(NC)C3O)C2O)O1` (centres unmarked) is reported as 8000 µM (microbial killing, broth dilution; ATCC25923; 24 h).
`CCCS(=O)(=O)Oc1cc(C=NNC(=O)CSc2nc3c(C)cccc3c(=O)n2-c2ccccc2)ccc1OC` has an inhibition zone of 2 mm (microbial growth, well diffusion; MRSA; 20 µg/mL).
`CC1(C)S[C@@H]2[C@H](NC(=O)[C@H](N)c3ccccc3)C(=O)N2[C@H]1C(=O)O` has an MIC90 of > 128 µg/mL (microbial growth; MRSA; clinical isolate).
